The results in this text go back to ChEMBL document CHEMBL1126720 (J Med Chem, 1993).

Where only a bound is given, the exact number is not on record here.

A short description of experiment [1]: Growth inhibition against CHO-derived cell line AA8 (Non toxic at solubility limit) [RB6145 used as positive control]. Type of experiment: functional, cell-based, Cricetulus griseus. The method, boiled down:
(§1)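 Log-phase AA8 (200 viable cells/well) or UV4 (300 viable cells/well) cells with 5000 lethally irradiated AA8 feeder cells per well, in α-MEM with 10% heat-inactivated fetal calf serum. Cell mass read after 72-78 h by methylene blue protein staining and absorbance. IC50 = concentration reducing cell mass to 50% of the mean of 8 same-plate controls; means of at least 3 determinations ± SEM. Hypersensitivity factor = aerobic IC50(AA8)/IC50(UV4).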

In a further experiment the test system is UV4. Briefly: (§2) Cytotoxicity was measured for 90% kill in UV4 cells under aerobic conditions. Type of experiment: functional. The note with it: Cricetulus griseus. The method in brief: (§3)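 Clonogenic assay in magnetically stirred 10-mL suspensions of late log-phase UV4 cells at 2×10^6 cells/mL, 37 °C, continuously gassed with 5% CO2 in air or N2; samples removed periodically across a range of drug concentrations. CT10 (concentration × time for 10% survival) taken from survival curves; hypoxic selectivity = ratio of aerobic to hypoxic CT10.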

Experiment [2] in a line: Ratio of aerobic CT10 to that of hypoxic CT10. It is filed as functional. The method in brief:
as §3

Experiment [3] can be described thus: Hypersensitivity factor is the ratio of IC50(AA8) to IC50(UV4) under aerobic conditions. It is filed as functional. The method, boiled down: as §1
The nature of experiment [4]: Growth inhibition against CHO-derived cell line AA8. Type of experiment: functional, cell-based, Cricetulus griseus. The method in brief: as §1
A short description of experiment [5]: Hypersensitivity factor is the ratio of IC50(AA8) to IC50(UV4) under aerobic conditions; ND = Nontoxic at the solubility level. It is filed as functional. The method in brief: as §1
Experiment [6] is described as follows: Ratio of aerobic CT10 to that of hypoxic CT10 (for a 1-h exposure). Type of experiment: functional. The method in brief:
as §3

The nature of experiment [7]: as §2. It is filed as functional, Cricetulus griseus. The method in brief:
as §3

Where [8] appears, read: Cricetulus griseus, CHO-derived.

As usually defined, the IC50 is the midpoint of a concentration-inhibition curve. Low readings indicate higher potency, high ones lower potency.

In experiment [1], “Bis (2,4-pentanedionato) (N,N'-bis(2-diethylethylenediamine)cobalt(III) Percholate [listing 1 of 2 here]” registered an IC50 of more than 5000 µM.
Compound “Bis (2,4-pentanedionato) (N,N-bis(2-chloroethyl)ethylenediamine)cobalt(III) Percholate [listing 1 of 2 here]” had a CT10 with UV4 of 0.64 µM·h. Besides, the Ratio in experiment [2] stood at 1.9. In addition, the HF ratio in experiment [3] amounted to 64.
With “Bis (2,4-pentanedionato) (N,N-diethylethylenediamine)cobalt(III) Percholate [listing 1 of 2 here]”, in experiment [4] (cho-derived), the IC50 was determined as 34 µM.
Still for that read-out and setting: then “Bis (3-ethyl-2,4-pentanedionato) (N,N'-bis(2-chloroethyl)ethylenediamine)cobalt(III) Percholate [listing 1 of 2 here]”, with 139 µM.
As for “Bis (3-chlorol-2,4-pentanedionato) (N,N-bis(2-chloroethyl)ethylenediamine)cobalt(III) Percholate [listing 1 of 2 here]”, in experiment [3], the HF ratio is 13.
In the experiment on UV4, “Bis (3-methyl-2,4-pentanedionato) (N,N-bis(2-chloroethyl)ethylenediamine)cobalt(III) Percholate [listing 1 of 2 here]” showed a CT10 of 2.4 µM·h. In addition, the Ratio in experiment [2] came out at 20. Besides, the HF ratio in experiment [3] was 48.
For “Bis (2,4-pentanedionato) (N,N'-bis(2-diethylethylenediamine)cobalt(III) Percholate [listing 2 of 2 here]”, the HF ratio result in experiment [5] is “Nontoxic”.
In experiment [4] (cho-derived), “Bis (3-chlorol-2,4-pentanedionato) (N,N-bis(2-chloroethyl)ethylenediamine)cobalt(III) Percholate [listing 2 of 2 here]” returned an IC50 of 26 µM.
As to “Bis (3-methyl-2,4-pentanedionato) (N,N'-bis(2-chloroethyl)ethylenediamine)cobalt(III) Percholate [listing 1 of 2 here]”, in experiment [4] (cho-derived), the IC50 was 650 µM. This IC50 lies about 25-fold higher than the previous one.
“Bis (3-n-propyl-2,4-pentanedionato) (N,N-bis(2-chloroethyl)ethylenediamine)cobalt(III) Percholate [listing 1 of 2 here]” came in with an IC50 in experiment [4] (cho-derived) of 18.5 µM.
`CCN(CC)CCN`: the IC50 in experiment [4] (setting [8]) was determined as 19000 µM. For the same compound, in experiment [3], the HF ratio is 0.99.
Regarding “Bis (3-methyl-2,4-pentanedionato) (N,N'-bis(2-chloroethyl)ethylenediamine)cobalt(III) Percholate [listing 2 of 2 here]”, in the experiment on UV4, the CT10 was more than 2720 µM·h. For the same compound, the Ratio in experiment [2] is more than 1. The HF ratio in experiment [3] worked out at 2.7.
Compound “Bis (3-n-propyl-2,4-pentanedionato) (N,N-bis(2-chloroethyl)ethylenediamine)cobalt(III) Percholate [listing 2 of 2 here]” had an IC50 in experiment [4] (cho-derived) of 1.35 µM.
In the case of “Bis (2,4-pentanedionato) (N,N-diethylethylenediamine)cobalt(III) Percholate [listing 2 of 2 here]”, the HF ratio in experiment [3] was 0.9.
Consider `O=[N+]([O-])c1nccn1CC(O)CNCCBr` (stereo not given), for which the Ratio in experiment [6] turned out to be 50. In addition, in experiment [4] (setting [8]), half-maximal inhibition (IC50) required 145 µM. In addition, in experiment [7], the CT10 stood at 6600 µM·h. Moreover, the HF ratio in experiment [3] came to 5.9.
As to `CCNCCNCC`, the IC50 in experiment [4] (setting [8]) was 2400 µM. Besides, in experiment [3], the HF ratio worked out at 0.7.
In turn, “Bis (2,4-pentanedionato) (N,N'-bis(2-chloroethyl)ethylenediamine)cobalt(III) Percholate [listing 1 of 2 here]” had an IC50 in experiment [4] (cho-derived) of 890 µM.
In experiment [4] (setting [8]), `ClCCNCCNCCCl` returned an IC50 of 30 µM. The HF ratio in experiment [3] came out at 29.
Compound “Bis (3-ethyl-2,4-pentanedionato) (N,N-bis(2-chloroethyl)ethylenediamine)cobalt(III) Percholate [listing 1 of 2 here]” registered a CT10 with UV4 of 0.51 µM·h. For the same compound, the Ratio in experiment [2] was 4.9. The HF ratio in experiment [3] amounted to 20.
Turning to “Bis (3-methyl-2,4-pentanedionato) (N,N-bis(2-chloroethyl)ethylenediamine)cobalt(III) Percholate [listing 2 of 2 here]”, the IC50 in experiment [4] (cho-derived) was 4.6 µM.
The same measure, in the same setting: then “Bis (3-ethyl-2,4-pentanedionato) (N,N-bis(2-chloroethyl)ethylenediamine)cobalt(III) Percholate [listing 2 of 2 here]”, with 2.3 µM.
Take “Bis (2,4-pentanedionato) (N,N'-bis(2-chloroethyl)ethylenediamine)cobalt(III) Percholate [listing 2 of 2 here]”: the CT10 in the experiment with UV4 was 21500 µM·h. Also, in experiment [2], the Ratio came out at 1.6. Moreover, the HF ratio in experiment [3] is 14.
For “Bis (2,4-pentanedionato) (N,N-bis(2-chloroethyl)ethylenediamine)cobalt(III) Percholate [listing 2 of 2 here]”, it took 3.1 µM to reach half-maximal inhibition in experiment [4] (cho-derived) (IC50).
As to “Bis (3-ethyl-2,4-pentanedionato) (N,N'-bis(2-chloroethyl)ethylenediamine)cobalt(III) Percholate [listing 2 of 2 here]”, the HF ratio in experiment [3] turned out to be 4.8.
